Values after ≈ are worked out from the molar mass of the structure shown. Active and inactive are the calls of the source. The rule behind the calls is not given here.
How the values were obtained:
Staphylococcus aureus = test: Antibacterial activity against clinical isolate of Staphylococcus aureus after 24 hrs by twofold microdilution broth method; format: functional
Outline: (§1)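 Clinical isolates grown in Mueller-Hinton broth at 37 °C; inoculum diluted in MHB to 10^6 CFU. Compounds from 20,000 µg/ml DMSO stocks, twofold serial dilution across ten wells, with medium-only and organism-only controls. Incubated 24 h in ambient air. MIC taken as the lowest concentration with no visible growth by eye. Three replicates.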

Escherichia coli = test: Antibacterial activity against clinical isolate of Escherichia coli after 24 hrs by twofold microdilution broth method; format: functional; outline: as §1
Candida albicans = test: Antifungal activity against Candida albicans CMCC (F) 98001 after 24 hrs by twofold microdilution broth method; format: functional; conditions: CMCC (F) 98001, 24 h
Outline: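 Strain CMCC(F) 98001 grown in Sabouraud dextrose broth at 25 °C; inoculum diluted in SDB to 10^6 CFU. Compounds from 20,000 µg/ml DMSO stocks, twofold serial dilution across ten wells, with medium-only and organism-only controls. Incubated 24 h. MIC read by eye as the lowest concentration with no visible growth. Three replicates.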

[1] = Cytotoxicity against rat IEC-6 cells assessed as cell survival at 10 uM after 72 hrs by MTT assay relative to control; format: cell-based; conditions: read-out: Survival
Outline: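 IEC-6 intestinal epithelial cells were exposed to each compound at a fixed 10 µM for 72 h alongside an untreated blank control. Viability was read by MTT reduction and expressed as survival rate (SR). Compounds with SR between 70% and 100% were classed as noncytotoxic or hypocytotoxic.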

IEC-6 = test: Induction of XBP1 promoter DNA activation in rat IEC-6 cells at 10 uM after 48 hrs by dual luciferase reporter gene assay relative to control; format: cell-based
[2] = Induction of XBP1 promoter DNA activation in rat IEC-6 cells after 48 hrs by dual luciferase reporter gene assay; format: cell-based; conditions: IEC-6, 48 h
Mus musculus [3] = test: Antiulcerogenic activity in DSS-induced acute ulcerative colitis C57BL/6J mouse model assessed as decrease in body weight at 150 mg/kg, po qd administered for 7 days (reference value: 23.96%); format: functional; design: scale not given: the % may be the effect or the level left
Mus musculus [4] = test: Antiulcerogenic activity in DSS-induced acute ulcerative colitis C57BL/6J mouse model assessed as colon contracture at 150 mg/kg, po qd administered for 7 days (reference value: 41.87%); format: functional
Mus musculus [5] = test: Inhibition of DSS-induced acute ulcerative colitis C57BL/6J mouse model at 150 mg/kg, po qd administered for 7 days relative to control; format: functional; conditions: 168 h
Mus musculus [6] = test: Antiulcerogenic activity in DSS-induced acute ulcerative colitis C57BL/6J mouse model assessed as colon macroscopic damage index at 150 mg/kg, po qd administered for 7 days (reference value: 4.13 +/- 0.78); format: functional
Mus musculus [7] = test: Antiulcerogenic activity in DSS-induced acute ulcerative colitis C57BL/6J mouse model assessed as regular arrangement of IEC cells at 150 mg/kg, po qd administered for 7 days by microscopic analysis; format: functional, organism-based
Outline: (§2)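 Colitis induced by DSS in C57BL/6J mice. Agents given orally each day: test agents at 150 mg/kg as a suspension in 0.5% CMC-Na; sulfasalazine at 500 mg/kg. At study end, colon tissue was H&E stained and examined by light microscopy at ×100 for mucosal structure, epithelial cell arrangement, crypt damage, inflammatory infiltration and ulceration.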

Mus musculus [8] = test: Antiulcerogenic activity in DSS-induced acute ulcerative colitis C57BL/6J mouse model assessed as recovery of polar arrangement of IEC cells at 150 mg/kg, po qd administered for 7 days by microscopic analysis; format: functional, organism-based; outline: as §2

Row | Structure (SMILES) | MIC (Staphylococcus aureus) [µg/mL] | MIC (Escherichia coli) [µg/mL] | MIC (Candida albicans) [µg/mL] | viability at 72 h, 10 µM [1] [%] | fold change (FC) (IEC-6) | EC50 [2] [nM] | Activity (Mus musculus [3]) [%] | Activity (Mus musculus [4]) [%] | inhibition in vivo at 150 mg/kg (Mus musculus [5]) [%] | Activity_index (Mus musculus [6]) | Activity (Mus musculus [7]) | Activity (Mus musculus [8])
1 | CCCCCCCCNCc1c2n(c(=O)c3c(OC)c(OC)ccc13)CCc1cc(OC)c(OC)cc1-2 | 31.2 (≈ 61.4 µM) | > 250 | 250 (≈ 491 µM) | 70 to 100 |  |  |  |  |  |  |  | 
2 | CCCCC(=O)c1c2[n+](cc3c(OC)c(OC)ccc13)CCc1cc(OC)c(OC)cc1-2.[Cl-] | 125 | > 250 | > 250 | 70 to 100 | 1.29 | 340 |  |  |  |  |  | 
3 | COc1cc2c(cc1OC)-c1c(C(=O)NCc3ccccc3)c3ccc(OC)c(OC)c3c(=O)n1CC2 | > 250 | > 250 | > 250 | 70 to 100 | 1.2 | 834 |  |  |  |  |  | 
4 | COc1cc2c(cc1OC)-c1c(C=O)c3ccc(OC)c(O)c3c(=O)n1CC2 | > 250 | > 250 | > 250 | 70 to 100 |  |  |  |  |  |  |  | 
5 | CCOC(=O)CCCCCc1c2[n+](cc3c(OC)c(OC)ccc13)CCc1cc(OC)c(OC)cc1-2.[Cl-] | 62.5 | > 250 | > 250 | 70 to 100 |  |  |  |  |  |  |  | 
6 | CCOC(=O)CCCc1c2[n+](cc3c(OC)c(OC)ccc13)CCc1cc(OC)c(OC)cc1-2.[Cl-] | 125 | > 250 | > 250 | 70 to 100 |  |  |  |  |  |  |  | 
7 | CCCC(=O)c1c2[n+](cc3c(OC)c(OC)ccc13)CCc1cc(OC)c(OC)cc1-2.[Cl-] | 250 | > 250 | > 250 | 70 to 100 | 1.59 | 338 |  |  |  |  |  | 
8 | COc1cc2c(cc1OC)-c1c(C=O)c3ccc(OC)c(OC)c3c(=O)n1CC2 | > 250 | > 250 | > 250 | 70 to 100 | 1.41 | 135 | 5.92 | 29.24 | 63.2 | 2.25 | Active | Active
9 | CCCCCC(=O)c1c2[n+](cc3c(OC)c(OC)ccc13)CCc1cc(OC)c(OC)cc1-2.[Cl-] | 62.5 | 250 | > 250 | 70 to 100 |  |  |  |  |  |  |  | 
10 | COc1cc2c(cc1OC)-c1cc3ccc(OC)c(OC)c3c[n+]1CC2.[Cl-] [PALMATINE CHLORIDE] | 250 | > 250 | > 250 | 70 to 100 |  |  |  |  |  |  |  | 
11 | C[C@H]1COc2c(N3CCN(C)CC3)c(F)cc3c(=O)c(C(=O)O)cn1c23.C[C@H]1COc2c(N3CCN(C)CC3)c(F)cc3c(=O)c(C(=O)O)cn1c23.O [LEVOFLOXACIN] | < 1.95 | < 1.95 | > 250 |  |  |  |  |  |  |  |  | 
12 | COc1cc2c(cc1OC)-c1c(C(=O)O)c3ccc(OC)c(OC)c3c(=O)n1CC2 | > 250 | > 250 | > 250 | 70 to 100 |  |  |  |  |  |  |  | 
13 | COc1cc2c(cc1OC)-c1c(C(=O)NC3CC3)c3ccc(OC)c(OC)c3c(=O)n1CC2 | > 250 | > 250 | > 250 | 70 to 100 | 1.36 | 1000 |  |  |  |  |  | 
14 | COc1cc2c(cc1OC)-c1cc3ccc(OC)c(OC)c3c(=O)n1CC2 | > 250 | > 250 | > 250 | 70 to 100 |  |  |  |  |  |  |  | 
15 | CCOC(=O)CCCCc1c2[n+](cc3c(OC)c(OC)ccc13)CCc1cc(OC)c(OC)cc1-2.[Cl-] | 125 | > 250 | > 250 | 70 to 100 |  |  |  |  |  |  |  | 

Reference: ChEMBL document CHEMBL4219240, “Syntheses and structure-activity relationships on antibacterial and anti-ulcerative colitis properties of quaternary 13-substituted palmatines and 8-oxo-13-substituted dihydropalmatines” (Bioorg Med Chem, 2018)
